Assay results taken from the RNAGym collection of RNA variant scans (doi:10.1126/science.aae0568).
This sample holds only a part of the variants without activity.

B1: tRNA (parent)
chain: GUUCCGUUGGCGUAAUGGUAACGCGUCUCCCUCCUAAGGAGAAGACUGCGGGUUCGAGUCCCGUACGGAACG

Variants of: B1
Assay: yeast fitness relative to wild type (ratio to wild type); higher = fitter; tRNA-Arg(CCU), competitive growth, 37 C, YPD
Summary of the method: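 Genotype frequency changes were the basis for Darwinian fitness relative to wild type. The frequencies came from 100-nucleotide paired-end sequencing of gene amplicons from the start population and each end population of pooled yeast strains with tRNA-Arg(CCU) gene variants at the native locus. Competition ran in YPD at 37°C for 24 hours in six replicates, genotypes needed ≥ 100 starting reads, and estimates < 0.5 were set to 0.5.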
In the case of C27G A57U, the yeast fitness is reported as 0.591. With C27G A57U C62U the yeast fitness was 0.62. Work on C27G A65G yielded a yeast fitness of 0.694. C27G A65U showed a yeast fitness of 0.713. In the case of C27G A65U A70G, the yeast fitness is reported as 0.575. In the case of C27G A65U C66G, the yeast fitness is reported as ≤ 0.5. C27G A70C showed a yeast fitness of 0.786. With C27G C29G A40U A45C A57U the yeast fitness was ≤ 0.5. In the case of C27G C29G C34U C55U C61G, the yeast fitness is reported as 0.65. For C27G C29G C49U, the yeast fitness was ≤ 0.5. For C27G C29U A37U, the yeast fitness was ≤ 0.5. In the case of C27G C29U C49U, the yeast fitness is reported as ≤ 0.5. In the case of C27G C29U C49U A70U, the yeast fitness is reported as ≤ 0.5. With C27G C30G A40G C49A the yeast fitness was 0.571. In the case of C27G C30G A40G C49A A65U, the yeast fitness is reported as ≤ 0.5. Work on C27G C30G C49U C60U G63C yielded a yeast fitness of 0.678. With C27G C30G C49U C61A the yeast fitness was ≤ 0.5. In the case of C27G C30G C49U C62U G67A, the yeast fitness is reported as ≤ 0.5. Variant C27G C30G G56U has a yeast fitness of 0.543. With C27G C30G G56U G63A the yeast fitness was ≤ 0.5. C27G C30U A65U A70U showed a yeast fitness of 0.594. In the case of C27G C30U C31A C33G C49U G58C, the yeast fitness is reported as ≤ 0.5. With C27G C30U C46A the yeast fitness was 0.655. For C27G C30U C66U, the yeast fitness was ≤ 0.5. For C27G C30U G39C A40U G44C U47A G48A, the yeast fitness was ≤ 0.5. C27G C30U G52C showed a yeast fitness of 0.507. C27G C30U U32C G51C showed a yeast fitness of 0.603. With C27G C31A A37C the yeast fitness was ≤ 0.5. In the case of C27G C31A A69U, the yeast fitness is reported as 0.589. For C27G C31A A70U, the yeast fitness was ≤ 0.5. With C27G C31A C33G C49U G58C A70U the yeast fitness was ≤ 0.5. C27G C31G A36U A37U gave a yeast fitness of 0.615. With C27G C31G C33U the yeast fitness was ≤ 0.5. C27G C31G C46A gave a yeast fitness of 0.932. For C27G C31G C49A U53C, the yeast fitness was ≤ 0.5. In the case of C27G C31G C61A, the yeast fitness is reported as 0.693. Work on C27G C31G G38C yielded a yeast fitness of 0.504. With C27G C31G G63U the yeast fitness was ≤ 0.5. In the case of C27G C31U A57G, the yeast fitness is reported as 0.562. In the case of C27G C31U C34G A37G A65C, the yeast fitness is reported as ≤ 0.5. With C27G C31U C34G A37G G44A the yeast fitness was ≤ 0.5. In the case of C27G C31U C49G U59A, the yeast fitness is reported as ≤ 0.5. In the case of C27G C33G A57C, the yeast fitness is reported as ≤ 0.5. For C27G C33G G41A, the yeast fitness was ≤ 0.5. For C27G C33G G44A, the yeast fitness was 0.669. For C27G C33U A45U G63A, the yeast fitness was ≤ 0.5. In the case of C27G C34A C61U, the yeast fitness is reported as ≤ 0.5. For C27G C34G A45G G51C A70G, the yeast fitness was ≤ 0.5. In the case of C27G C34G C46U C49U, the yeast fitness is reported as ≤ 0.5. C27G C34G U54A gave a yeast fitness of 0.6. In the case of C27G C34U C49U C66G, the yeast fitness is reported as ≤ 0.5. For C27G C34U G41C G51A, the yeast fitness was ≤ 0.5. With C27G C46A the yeast fitness was 0.933. C27G C46G gave a yeast fitness of 1.11. Work on C27G C46U yielded a yeast fitness of 0.972. For C27G C49U C55G, the yeast fitness was ≤ 0.5. With C27G C49U G63C the yeast fitness was ≤ 0.5. With C27G C55A G58A the yeast fitness was ≤ 0.5. For C27G C60A, the yeast fitness was ≤ 0.5. C27G C60G A65U showed a yeast fitness of 0.641. With C27G C60U the yeast fitness was ≤ 0.5. Variant C27G C60U C61G has a yeast fitness of 0.681. For C27G C60U G67C, the yeast fitness was ≤ 0.5. For C27G G38A A70U, the yeast fitness was ≤ 0.5. C27G G38A G48C showed a yeast fitness of 0.538. C27G G38C showed a yeast fitness of 0.5. In the case of C27G G38C C49G A70G, the yeast fitness is reported as ≤ 0.5. For C27G G38C C62G C66U, the yeast fitness was ≤ 0.5. With C27G G38C U64A the yeast fitness was ≤ 0.5. C27G G39A gave a yeast fitness of 0.615. Work on C27G G39A C46U yielded a yeast fitness of 0.74. Work on C27G G39A C66G yielded a yeast fitness of 0.655. In the case of C27G G39A C66U G67A, the yeast fitness is reported as ≤ 0.5. For C27G G41A, the yeast fitness was 1.03. Variant C27G G41A A57G has a yeast fitness of 0.746. For C27G G41A C49G G56C, the yeast fitness was ≤ 0.5. C27G G41A C55U gave a yeast fitness of 0.618. Variant C27G G41A G67A has a yeast fitness of 0.789. Work on C27G G41A G67U yielded a yeast fitness of 0.709. With C27G G41A G68C the yeast fitness was 0.71. C27G G41A U64A showed a yeast fitness of 0.681. For C27G G44C A45G U64A, the yeast fitness was ≤ 0.5. With C27G G48A U59G the yeast fitness was ≤ 0.5. In the case of C27G G48C C49G, the yeast fitness is reported as 0.503. C27G G50A C60G gave a yeast fitness of 0.778. In the case of C27G G50A G56C, the yeast fitness is reported as ≤ 0.5. For C27G G50C, the yeast fitness was ≤ 0.5. C27G G51C showed a yeast fitness of 0.78. C27G G52A G63A gave a yeast fitness of 0.533. For C27G G63A, the yeast fitness was 0.665. Work on C27G G63C yielded a yeast fitness of 0.582. Variant C27G G67U has a yeast fitness of 0.632. With C27G G68C the yeast fitness was 0.65. In the case of C27G U28A A43U, the yeast fitness is reported as 0.582. For C27G U28A C30G C31U G68C A70C, the yeast fitness was ≤ 0.5. With C27G U28A C34U the yeast fitness was ≤ 0.5. With C27G U28A G52A C55U the yeast fitness was ≤ 0.5. C27G U28C showed a yeast fitness of 0.609. Work on C27G U28G yielded a yeast fitness of 0.522. For C27G U28G C66G G67C, the yeast fitness was ≤ 0.5. C27G U32C C62U showed a yeast fitness of 0.62. In the case of C27G U32G A36C C46G, the yeast fitness is reported as ≤ 0.5. For C27G U32G A40U A42U C55G, the yeast fitness was ≤ 0.5. For C27G U35A, the yeast fitness was 0.636. C27G U35A A45U G67A showed a yeast fitness of 0.612. In the case of C27G U35A G52A A57G A69U A70U, the yeast fitness is reported as ≤ 0.5. C27G U47A showed a yeast fitness of 0.702. C27G U47C G50A A57G C60G showed a yeast fitness of 0.636. In the case of C27G U53C G56A C66U, the yeast fitness is reported as ≤ 0.5. With C27G U53G the yeast fitness was ≤ 0.5. C27G U54A showed a yeast fitness of 0.544. For C27G U54C A69G, the yeast fitness was 0.625. For C27G U54C C62U, the yeast fitness was 0.552. With C27G U59G the yeast fitness was 0.641. C27G U64A showed a yeast fitness of 0.665. With C27U the yeast fitness was 0.995. In the case of C27U A36C A57G, the yeast fitness is reported as ≤ 0.5. In the case of C27U A36C A69U, the yeast fitness is reported as 0.646. With C27U A36C U54A C62U the yeast fitness was ≤ 0.5. For C27U A36G A42C C49U, the yeast fitness was 0.574. In the case of C27U A36G G56C, the yeast fitness is reported as ≤ 0.5. In the case of C27U A36U A69C A70U, the yeast fitness is reported as ≤ 0.5. With C27U A37C A40U A43U C66U the yeast fitness was 0.583. In the case of C27U A37C C60G A65G, the yeast fitness is reported as ≤ 0.5. For C27U A37C G51C G67U, the yeast fitness was 0.543. For C27U A37C G56C G63C U64C, the yeast fitness was ≤ 0.5. Work on C27U A37G A70C yielded a yeast fitness of 0.562. For C27U A37G G38C A43C C62G, the yeast fitness was 0.508. In the case of C27U A37G G41A G50C, the yeast fitness is reported as 0.649. For C27U A37U A65U, the yeast fitness was 0.591. With C27U A37U C49U the yeast fitness was 0.549. Variant C27U A37U U47G has a yeast fitness of 0.531. Work on C27U A40C C46U yielded a yeast fitness of 0.661. Work on C27U A40C G58A yielded a yeast fitness of 0.626. In the case of C27U A40G, the yeast fitness is reported as 0.834. With C27U A40G C62G G68A the yeast fitness was ≤ 0.5. With C27U A40G G44A the yeast fitness was 0.513. For C27U A40G G44A C55U A69U, the yeast fitness was ≤ 0.5. For C27U A40U, the yeast fitness was 0.925. In the case of C27U A40U U54C, the yeast fitness is reported as ≤ 0.5. Variant C27U A42G has a yeast fitness of 0.695. C27U A42G G67A showed a yeast fitness of 0.589. C27U A42U C61G showed a yeast fitness of 0.545. In the case of C27U A42U C62U A65C G67A, the yeast fitness is reported as ≤ 0.5. For C27U A43C A69C, the yeast fitness was 0.754. With C27U A43C C49U the yeast fitness was 0.757. Work on C27U A43C U64C yielded a yeast fitness of 0.732. For C27U A43U C55G, the yeast fitness was 0.544. C27U A45C showed a yeast fitness of 0.947. For C27U A45C C49U G56A, the yeast fitness was ≤ 0.5. C27U A45C G48A A57U G68C showed a yeast fitness of 0.562. For C27U A45C G63A, the yeast fitness was 0.68. Variant C27U A45C G67A has a yeast fitness of 0.666. Work on C27U A45C U64G yielded a yeast fitness of 0.584. Variant C27U A45U has a yeast fitness of 1.02. For C27U A45U G50A A69C, the yeast fitness was ≤ 0.5. C27U A65G G68A gave a yeast fitness of 0.563. Work on C27U A65U yielded a yeast fitness of 0.99. In the case of C27U A65U A70C, the yeast fitness is reported as 0.607. Work on C27U A69U yielded a yeast fitness of 1.02. With C27U C29A C49A the yeast fitness was ≤ 0.5. In the case of C27U C29A G38C A57G C61U, the yeast fitness is reported as ≤ 0.5. With C27U C29U A57C the yeast fitness was ≤ 0.5. With C27U C29U C62U the yeast fitness was 0.578. For C27U C30A A42U A57U G63A A65C, the yeast fitness was 0.597. In the case of C27U C30A A69U, the yeast fitness is reported as 0.585. For C27U C30A C46G, the yeast fitness was 0.698.
